From ChEMBL document CHEMBL1128450, “Mononucleoside phosphotriester derivatives with S-acyl-2-thioethyl bioreversible phosphate-protecting groups: intracellular delivery of 3'-azido-2',3'-dideoxythymidine 5'-monophosphate” (J Med Chem, 1995)
Where “and” joins values, the source holds several entries; their conditions need not be identical. Equal entries are not always repeated.

Assays:
MT4 [1] = experiment: Antiviral activity in MT-4 cell line infected with HIV-1 and Concentration required to inhibit the replication of HIV-1 by 50% was determined; assay type: functional, cell-based; settings: Homo sapiens
How it was run: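 HIV-1 IIIB at 50 TCID50 adsorbed to MT-4 cells for 30 min, followed by two washes and 5 days of culture with graded compound concentrations. Protection from virus-induced cytopathogenicity was read by MTT reduction to formazan. EC50 was taken from a median effect plot, averaging at least three separate experiments.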

[2] = Selectivity Index measured as the ratio of CC50(CEM-SS) to EC50(CEM-SS).; assay type: functional
CEM/TK- (Homo sapiens) [3] = experiment: Antiviral activity in CEM/TK cell line infected with HIV-1 and cytotoxic concentration required to reduce the viability of uninfected cells by 50%
[4] = Half life evaluated in Culture Medium(CM); assay type: ADME; settings: for half-life: culture medium (CM)
How it was run: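 Compounds at 5 × 10⁻⁵ M initial were incubated at 37 °C in RPMI 1640 with 10% heat-inactivated fetal calf serum. Crude aliquots were analysed by on-line ISRP precolumn-cleaning HPLC, with and without tetrabutylammonium ion-pairing, on a C18 column using an ammonium acetate pH 6.0/acetonitrile gradient. Species were quantified from peak areas at 266 nm. Half-lives were derived from pseudo-first-order rate constants fitted by mono- or polyexponential regression.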

CEM-SS [5] = experiment: Antiviral activity in CEM-SS cell line infected with HIV-1 and Concentration required to inhibit the replication of HIV-1 by 50% was determined; assay type: functional, cell-based; settings: Homo sapiens
How it was run: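 Cells infected with HIV-LAI at 100 TCID50 for 30 min, washed twice, then cultured with a range of compound concentrations for 5 days (6 days for CEM/TK⁻). Virus production was read as reverse transcriptase activity in the culture supernatant. EC50 was taken from a median effect plot of the dose–effect data, averaging at least three separate experiments.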

[6] = Half life evaluated in Total Cell Extract(TCE).; assay type: ADME; settings: for half-life: total cell extract (TCE)
How it was run: (§1)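 Compounds at 5 × 10⁻⁵ M initial were incubated at 37 °C in total cell extract from CEM-SS cells. Crude aliquots were analysed by on-line precolumn-cleaning HPLC, with and without ion-pairing reagent, on a C18 column using an ammonium acetate/acetonitrile gradient, with areas read at 266 nm. Half-lives came from pseudo-first-order rate constants fitted to kinetic models by exponential regression.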

CEM-SS [7] = experiment: Antiviral activity in CEM-SS cell line infected with HIV-1 and cytotoxic concentration required to reduce the viability of uninfected cells by 50%; assay type: functional; settings: Homo sapiens
How it was run: (§2)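 Uninfected cells were exposed to compound for 5 days, and viability was read by colorimetric MTT test. Values average at least three separate experiments.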

CEM/TK- (Homo sapiens) [8] = experiment: Antiviral activity in CEM/TK cell line infected with HIV-1 and Concentration required to inhibit the replication of HIV-1 by 50% was determined
MT4 [9] = experiment: Antiviral activity in MT-4 cell line infected with HIV-1 and cytotoxic concentration required to reduce the viability of uninfected cells by 50%; assay type: functional; settings: Homo sapiens; how it was run: as §2
[10] = Selectivity Index measured as the ratio of CC50(CEM/TK) to EC50(CEM/TK).; assay type: functional
[11] = Half life evaluated in Total Cell Extract(TCE) for determination 1.; assay type: ADME; how it was run: as §1
[12] = Half life evaluated in Total Cell Extract(TCE) for determination 2.; assay type: ADME; how it was run: as §1
[13] = Half life evaluated in Total Cell Extract(TCE) for determination 3.; assay type: ADME; how it was run: as §1

Cc1cn(C2CC(N=[N+]=[N-])C(COP(=O)(OCCSC(=O)C(C)C)OCCSC(=O)C(C)C)O2)c(=O)[nH]c1=O (centres undefined)
EC50 (MT4 [1]): 48 nM | Selectivity index [2]: > 200 | CC50 (CEM/TK- (Homo sapiens) [3]): > 10000 nM | half-life [4]: 9 h | EC50 (CEM-SS [5]): 46 nM | half-life [6]: 0.75 h | CC50 (CEM-SS [7]): > 10000 nM | EC50 (CEM/TK- (Homo sapiens) [8]): 520 nM | CC50 (MT4 [9]): > 10000 nM | Selectivity index [10]: > 17

Cc1cn([C@H]2C[C@H](N=[N+]=[N-])[C@@H](COP(=O)(O)O)O2)c(=O)[nH]c1=O [AZIDOTHYMIDINE MONOPHOSPHATE]
T1/2 [4]: 72 h and 67 h | half-life [4]: 50 h | T1/2 [6]: 4 h | half-life [6]: 4 h

Cc1cn(C2CC(N=[N+]=[N-])C(COP(=O)(OCCSSCCO)OCCSSCCO)O2)c(=O)[nH]c1=O (centres undefined)
EC50 (MT4 [1]): 54 nM | Selectivity index [2]: > 4300 | CC50 (CEM/TK- (Homo sapiens) [3]): > 100000 nM | EC50 (CEM-SS [5]): 23 nM | CC50 (CEM-SS [7]): > 100000 nM | EC50 (CEM/TK- (Homo sapiens) [8]): 550 nM | CC50 (MT4 [9]): > 100000 nM | Selectivity index [10]: > 180

Cc1cn(C2CC(N=[N+]=[N-])C(COP(=O)(O)OCCSC(=O)C(C)C)O2)c(=O)[nH]c1=O (centres undefined)
half-life [4]: 12.3 h | half-life [6]: 7.1 h

CC(=O)SCCOP(=O)(OCCSC(C)=O)OCC1OC(n2cc(C)c(=O)[nH]c2=O)CC1N=[N+]=[N-] (centres undefined)
EC50 (MT4 [1]): 50 nM | Selectivity index [2]: 4300 | CC50 (CEM/TK- (Homo sapiens) [3]): > 100000 nM | half-life [4]: 9 h | EC50 (CEM-SS [5]): 22 nM | half-life [6]: < 0.0833 h | CC50 (CEM-SS [7]): 93000 nM | EC50 (CEM/TK- (Homo sapiens) [8]): 49 nM | CC50 (MT4 [9]): 67000 nM | Selectivity index [10]: > 2050

Cc1cn([C@H]2C[C@H](N=[N+]=[N-])[C@@H](CO)O2)c(=O)[nH]c1=O [ZIDOVUDINE]
EC50 (MT4 [1]): 17 nM | Selectivity index [2]: > 17300 | CC50 (CEM/TK- (Homo sapiens) [3]): > 100000 nM | EC50 (CEM-SS [5]): 6 nM | CC50 (CEM-SS [7]): > 100000 nM | EC50 (CEM/TK- (Homo sapiens) [8]): > 100000 nM | CC50 (MT4 [9]): 75000 nM

Cc1cn(C2CC(N=[N+]=[N-])C(COP(=O)(O)OCCS)O2)c(=O)[nH]c1=O (centres undefined)
half-life [11]: 2.3 h | half-life [12]: 9 h | half-life [13]: 10.5 h

Cc1cn(C2CC(N=[N+]=[N-])C(COP(=O)(O)OCCSC(=O)C(C)(C)C)O2)c(=O)[nH]c1=O (centres undefined)
half-life [4]: 21.3 h | half-life [6]: 7.2 h

CC(=O)SCCOP(=O)(O)OCC1OC(n2cc(C)c(=O)[nH]c2=O)CC1N=[N+]=[N-] (centres undefined)
half-life [4]: 8.9 h | half-life [6]: < 0.0833 h

Cc1cn(C2CC(N=[N+]=[N-])C(COP(=O)(OCCSC(=O)C(C)(C)C)OCCSC(=O)C(C)(C)C)O2)c(=O)[nH]c1=O (centres undefined)
EC50 (MT4 [1]): 810 nM | Selectivity index [2]: > 670 | CC50 (CEM/TK- (Homo sapiens) [3]): > 10000 nM | half-life [4]: 103 h | EC50 (CEM-SS [5]): 15 nM | half-life [6]: 1.05 h | CC50 (CEM-SS [7]): > 10000 nM | EC50 (CEM/TK- (Homo sapiens) [8]): 450 nM | CC50 (MT4 [9]): > 10000 nM | Selectivity index [10]: > 22

Cc1cn(C2CC(N=[N+]=[N-])C(COP(=O)(OCOC(=O)C(C)(C)C)OCOC(=O)C(C)(C)C)O2)c(=O)[nH]c1=O (centres undefined)
EC50 (MT4 [1]): 52 nM | Selectivity index [2]: 860 | CC50 (CEM/TK- (Homo sapiens) [3]): 65500 nM | EC50 (CEM-SS [5]): 77 nM | CC50 (CEM-SS [7]): 67000 nM | EC50 (CEM/TK- (Homo sapiens) [8]): 255 nM | CC50 (MT4 [9]): 59000 nM | Selectivity index [10]: 250

Cc1cn(C2CC(N=[N+]=[N-])C(COP(=O)(OCCSC(=O)c3ccccc3)OCCSC(=O)c3ccccc3)O2)c(=O)[nH]c1=O (centres undefined)
EC50 (MT4 [1]): 76 nM | Selectivity index [2]: > 8 | CC50 (CEM/TK- (Homo sapiens) [3]): > 1000 nM | EC50 (CEM-SS [5]): 125 nM | CC50 (CEM-SS [7]): > 1000 nM | EC50 (CEM/TK- (Homo sapiens) [8]): 320 nM | CC50 (MT4 [9]): > 1000 nM | Selectivity index [10]: > 4
